Measurements gathered from unrelated publications.
Compare with care: the assays were run in different laboratories.

| SMILES | cell line | test | conditions | endpoint | result |
| --- | --- | --- | --- | --- | --- |
| CN(C)C(=O)c1cc2cnc(Nc3ccc(N4CCNCC4)cn3)nc2n1C1CCCC1 | human Neutrophil | reactive oxygen species, inhibitor | – | IC50 | 1670 nM |
| O=C(O)c1cccnc1Nc1cccc(C(F)(F)F)c1 | NCI-H226 | cell growth or viability, CCK-8 | 72 h | GI50 | > 40000 nM |
| O=C(O)c1ccc2c(c1)nc(Nc1cccc(Cl)c1)c1ccncc12 | NCI-H226 | cell growth or viability, resazurin | 48 h | IC50 | 14200 nM |
| CC1(C)CCC(CN2CCN(c3ccc(C(=O)NS(=O)(=O)c4ccc(NCC5CCOCC5)c([N+](=O)[O-])c4)c(Oc4cnc5[nH]ccc5c4)c3)CC2)=C(c2ccc(Cl)cc2)C1 | SU-DHL-8 | cell growth or viability, ATP luminescence | 48 h | IC50 | 5380 nM |
| C=C(F)C(=O)N1CCN(c2nc(OC[C@@H]3CCCN3C)nc3c2CCN(c2cccc4cccc(Cl)c24)C3)C[C@@H]1CC#N | Calu-1 | cell growth or viability, ATP luminescence | 3D culture | IC50 | 40.9 nM |
| C=CC(=O)c1cccnc1Nc1cc(C(F)(F)F)ccc1OCc1ccccc1 | NCI-H226 | cell growth or viability, CCK-8 | 72 h | GI50 | 12800 nM |
| C=CC(=O)NC1CCN(c2ncc3ncnc(Nc4ccc(Oc5ccc6c(c5)ncn6C)c(C)c4)c3n2)CC1 | Hs766T | cell growth or viability | – | EC50 | 1150 nM |
| C=CC(=O)N1CCN(c2nc(=O)n(-c3c(C)ccnc3C(C)C)c3nc(-c4c(O)cccc4F)c(F)cc23)[C@@H](C)C1 | Calu-1 | cell growth or viability, ATP luminescence | – | IC50 | 7.75 nM |
| CC(C)c1ccccc1[C@@H]1CCCN1C1CC2(CCN(c3ccc(C(=O)NS(=O)(=O)c4ccc(NC[C@H]5CC[C@](C)(O)CC5)c([N+](=O)[O-])c4)c(Oc4cnc5[nH]ccc5c4)c3)CC2)C1 | MINO | cell growth or viability, ATP luminescence | 48 h | IC50 | 13 nM |
